Where only a bound is given, the exact number is not on record here.

The subject of data set [1] is Calf thymus DNA. Put plainly: Inhibitory concentration against ethidium bromide binding to DNA. It counts as nucleic-acid assay. The settings on record: Bos taurus. A digest of the protocol:
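Fluorometric competition with ethidium bromide bound to sonicated calf thymus DNA, 20 °C, 0.02 M sodium acetate pH 5.5. Final DNA 2.5 × 10^-6 M (base pairs), ethidium 5 × 10^-6 M; competitor added in portions. Excitation 546 nm, emission 590 nm. Bound ethidium per base pair plotted vs rf (competitor/DNA bp). rf50 taken at 50% displacement of bound ethidium.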

The subject of data set [2] is L1210. The data set is described as follows: Lethal concentration required to reduce cloning efficiency of L1210 cell line to a factor of 0.37 after 24 hour exposure. The data set is classed as cell-based. The settings on record: mouse, l1210, 24 h.
The subject of data set [3] is L1210. The data set is described as follows: The effective dose against L1210 cell growth. It counts as functional. As to conditions: Mus musculus, read-out: ED50 (the source's name). A digest of the protocol:
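Exponentially growing L1210 cells (1 × 10^5/mL) in RPMI 1640 with 10% fetal calf serum, penicillin, streptomycin and 60 µM β-mercaptoethanol. Exposed to a range of drug concentrations in nonagitated suspension for 24 h at 37 °C, 5% CO2. Cells counted electronically; duplicate treated cultures compared with triplicate untreated controls. ED50 taken from percent inhibition plotted against log concentration.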

For the molecule `CCN(CC)CCOc1ccc(/C(=C(\Cl)c2ccccc2)c2ccccc2)cc1`, the rf50 in data set [1] worked out at 20.

With `COc1ccc2[nH]c3c(C)c4cc[n+](CC(=O)NCCCCCNCCOc5ccc(/C(=C(/Cl)c6ccccc6)c6ccccc6)cc5)cc4c(C)c3c2c1`, in data set [1], the rf50 amounted to 0.86.

Regarding `Cc1c2cc[n+](CC(=O)NCCCCCN(CCOc3ccc(/C(=C(/Cl)c4ccccc4)c4ccccc4)cc3)C(=O)C[n+]3ccc4c(C)c5[nH]c6ccc(O)cc6c5c(C)c4c3)cc2c(C)c2c1[nH]c1ccc(O)cc12.[Cl-].[Cl-]`, the Co in data set [2] was > 10 µM. Further, the EC50 in data set [3] worked out at 4 µM. Also, the rf50 in data set [1] was 4.8.

In the case of `CCN(CC)CCOc1ccc(/C(=C(/Cl)c2ccccc2)c2ccccc2)cc1`, the rf50 in data set [1] worked out at 20.

`Cc1c2cc[n+](CCNC(=O)CC3(C)CC[C@H]4[C@@H]5CCc6cc(O)ccc6[C@H]5CC[C@@]43C)cc2c(C)c2c1[nH]c1ccccc12.[Br-]` (stereo partly specified) came in with a Co in data set [2] of 0.15 µM. In data set [3], the EC50 turned out to be 0.5 µM. The molecule further yielded a rf50 in data set [1] of 1.5.

Turning to `Cc1c2cc[n+](CC(=O)NCCCCCNCCOc3ccc(/C(=C(/Cl)c4ccccc4)c4ccccc4)cc3)cc2c(C)c2c1[nH]c1ccc(O)cc12.[Cl-]`, in data set [2], the Co is > 10 µM. In data set [3], the EC50 was 4 µM. In addition, in data set [1], the rf50 was found to be 0.32.

The molecule `COc1ccc2[nH]c3c(C)c4cc[n+](CC(=O)NCCCCCN(CCOc5ccc(/C(=C(/Cl)c6ccccc6)c6ccccc6)cc5)C(=O)C[n+]5ccc6c(C)c7[nH]c8ccc(OC)cc8c7c(C)c6c5)cc4c(C)c3c2c1` came in with a rf50 in data set [1] of 10.

For the molecule `COc1ccc2[nH]c3c(C)c4cc[n+](CC(=O)N(CCCCCN)CCOc5ccc(/C(=C(/Cl)c6ccccc6)c6ccccc6)cc5)cc4c(C)c3c2c1.[Cl-]`, in data set [2], the Co was 9 µM. Moreover, the EC50 in data set [3] was found to be 5 µM. Also, the rf50 in data set [1] is 0.7.

Source of the values: ChEMBL document CHEMBL1123012, “Ellipticine derivatives with an affinity to the estrogen receptor, an approach to develop intercalating drugs with a specific effect on the hormone-dependent breast cancer” (J Med Chem, 1985).
